{"source": "ChEMBL document CHEMBL3627607", "about": "“A Novel Pyrazolopyridine with in Vivo Activity in Plasmodium berghei- and Plasmodium falciparum-Infected Mouse Models from Structure-Activity Relationship Studies around the Core of Recently Identified Antimalarial Imidazopyridazines” (J Med Chem, 2015)", "key": {"[1]": {"test": "Metabolic stability of the compound in mouse liver microsomes assessed as compound remaining at 0.1 uM after 30 mins by LC-MS/MS analysis", "assay_type": "ADME", "conditions": "0.5 h"}, "[2]": {"tested_on": "Plasmodium berghei", "test": "Antiplasmodial activity against Plasmodium berghei ANKA expressing GFP infected in mouse assessed as means survival days at 10 mg/kg, po qd for 4 days", "assay_type": "functional", "how_it_was_run": "(§1)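 Mice (n = 3) infected with GFP-transfected P. berghei ANKA. Compounds dissolved or suspended in HPMC vehicle (0.5% w/v hydroxypropylmethylcellulose, 0.5% v/v benzyl alcohol, 0.4% v/v Tween 80, 0.9% w/v NaCl in water). Dosed orally 4, 24, 48 and 72 h after infection. Parasitemia read by flow cytometry (detection limit 0.1%). Survival recorded as mean survival time in days.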"}, "[3]": {"tested_on": "Rattus norvegicus", "test": "Half life in rat at 5 mg/kg, iv", "assay_type": "ADME, organism-based", "conditions": "in vivo"}, "[4]": {"test": "Cmax in Plasmodium falciparum 3D7 infected in non-myelodepleted NOD-SCID IL2Rgammanull mouse engrafted with human erythrocytes at 10 mg/kg, po", "assay_type": "ADME, organism-based", "set-up": "dose 10 mg/kg, route oral", "conditions": "in vivo", "how_it_was_run": "(§2)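 Engrafted NSG (scid IL2Rgc null) mice infected with P. falciparum were given one oral dose per day for four days. Blood was sampled to measure parent and its sulfone metabolite.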"}, "[5]": {"test": "Half life in rat at 15 mg/kg, po", "assay_type": "ADME, organism-based", "conditions": "in vivo"}, "[6]": {"test": "Cmax in Plasmodium falciparum 3D7 infected in non-myelodepleted NOD-SCID IL2Rgammanull mouse engrafted with human erythrocytes at 1.5 mg/kg, po", "assay_type": "ADME, organism-based", "set-up": "dose 1.5 mg/kg, route oral", "conditions": "in vivo", "how_it_was_run": "as §2"}, "[7]": {"test": "Tmax in Plasmodium falciparum 3D7 infected in non-myelodepleted NOD-SCID IL2Rgammanull mouse engrafted with human erythrocytes at 0.5 mg/kg, po", "assay_type": "ADME, organism-based", "conditions": "in vivo", "how_it_was_run": "(§3)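 Humanized NSG mice infected with P. falciparum received one oral dose per day for 4 consecutive days. Blood was sampled for exposure, with levels of both parent and its main active metabolite measured. Tmax was taken from the blood concentration–time profile after oral dosing.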"}, "[8]": {"test": "Cmax in Plasmodium falciparum 3D7 infected in non-myelodepleted NOD-SCID IL2Rgammanull mouse engrafted with human erythrocytes at 30 mg/kg, po", "assay_type": "ADME, organism-based", "set-up": "dose 30 mg/kg, route oral", "conditions": "in vivo", "how_it_was_run": "as §2"}, "[9]": {"tested_on": "Plasmodium falciparum", "test": "Antiplasmodial activity against Plasmodium falciparum 3D7 infected in po dosed non-myelodepleted NOD-SCID IL2Rgammanull mouse engrafted with human erythrocytes assessed as reduction of parasitemia level administered qd for 4 days", "assay_type": "functional", "conditions": "3D7, po, 96 h", "how_it_was_run": "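P. falciparum-infected engrafted NSG mice were dosed orally once daily for four consecutive days. Blood parasitemia was monitored, and a 90% effective dose was derived along with the blood exposure at that dose.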"}, "[10]": {"test": "Drug level in mouse blood at 50 mg/kg, po after 1 hr", "assay_type": "ADME, organism-based", "conditions": "read-out: Drug uptake", "how_it_was_run": "(§4)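 Snapshot whole-blood levels of parent and its sulfone metabolite at 1, 4 and 24 h after the first 50 mg/kg oral dose. Samples came from the P. berghei-infected efficacy mice, dosed in HPMC suspension vehicle.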"}, "[11]": {"tested_on": "Liver microsome", "test": "Metabolic stability of the compound in human liver microsomes assessed as compound remaining at 0.1 uM after 30 mins by LC-MS/MS analysis", "assay_type": "ADME", "conditions": "0.5 h"}, "[12]": {"test": "Drug level in mouse blood at 50 mg/kg, po after 4 hrs", "assay_type": "ADME, organism-based", "conditions": "read-out: Drug uptake", "how_it_was_run": "as §4"}, "[13]": {"test": "Tmax in Plasmodium falciparum 3D7 infected in non-myelodepleted NOD-SCID IL2Rgammanull mouse engrafted with human erythrocytes at 1.5 mg/kg, po", "assay_type": "ADME, organism-based", "conditions": "in vivo", "how_it_was_run": "as §3"}, "[14]": {"test": "Cmax in Plasmodium falciparum 3D7 infected in non-myelodepleted NOD-SCID IL2Rgammanull mouse engrafted with human erythrocytes at 0.5 mg/kg, po", "assay_type": "ADME, organism-based", "set-up": "dose 0.5 mg/kg, route oral", "conditions": "in vivo", "how_it_was_run": "as §2"}, "[15]": {"test": "Selectivity index, ratio of IC50 for CHO cells to IC50 for multidrug resistant Plasmodium falciparum K1", "assay_type": "toxicity, cell-based", "conditions": "hamster, read-out: Ratio IC50"}, "[16]": {"test": "Tmax in Plasmodium falciparum 3D7 infected in non-myelodepleted NOD-SCID IL2Rgammanull mouse engrafted with human erythrocytes at 30 mg/kg, po", "assay_type": "ADME, organism-based", "conditions": "in vivo", "how_it_was_run": "as §3"}, "[17]": {"test": "Oral bioavailability in rat at 15 mg/kg", "assay_type": "ADME, organism-based", "conditions": "in vivo"}, "[18]": {"test": "AUC (0 to 8 hrs) in Plasmodium falciparum 3D7 infected in non-myelodepleted NOD-SCID IL2Rgammanull mouse engrafted with human erythrocytes at 10 mg/kg, po", "assay_type": "ADME, organism-based", "set-up": "time < 8 hr, dose 10 mg/kg, route oral", "conditions": "in vivo", "how_it_was_run": "as §2"}, "[19]": {"tested_on": "Blood", "test": "Drug metabolism in mouse assessed as 5-(3-(Cyclopropylsulfonyl)phenyl)-3-(4-(methylsulfonyl)-phenyl)pyrazolo[1,5-a]pyridine level in blood at 50 mg/kg, po after 24 hrs", "assay_type": "ADME, organism-based", "conditions": "in vivo", "how_it_was_run": "as §4"}, "[20]": {"tested_on": "Plasmodium berghei", "test": "Antiplasmodial activity against Plasmodium berghei ANKA expressing GFP infected in mouse assessed as means survival days at 3 mg/kg, po qd for 4 days", "assay_type": "functional", "how_it_was_run": "as §1"}, "[21]": {"tested_on": "Rattus norvegicus", "test": "Volume of distribution in rat at 5 mg/kg, iv", "assay_type": "ADME, organism-based", "conditions": "in vivo"}, "[22]": {"test": "AUC (0 to 2 hrs) in Plasmodium falciparum 3D7 infected in non-myelodepleted NOD-SCID IL2Rgammanull mouse engrafted with human erythrocytes at 0.1 mg/kg, po", "assay_type": "ADME, organism-based", "set-up": "time < 2 hr, dose 0.1 mg/kg, route oral", "conditions": "in vivo", "how_it_was_run": "as §2"}, "[23]": {"test": "Selectivity index, ratio of IC50 for CHO cells to IC50 for Plasmodium falciparum NF54", "assay_type": "toxicity, cell-based", "conditions": "hamster, read-out: Ratio IC50"}, "[24]": {"tested_on": "Plasmodium falciparum", "test": "Antiplasmodial activity against drug sensitive Plasmodium falciparum NF54 infected in human erythrocytes after 48 hrs by [3H]-hypoxanthine incorporation assay", "assay_type": "functional, organism-based"}, "[25]": {"test": "Tmax in Plasmodium falciparum 3D7 infected in non-myelodepleted NOD-SCID IL2Rgammanull mouse engrafted with human erythrocytes at 10 mg/kg, po", "assay_type": "ADME, organism-based", "conditions": "in vivo", "how_it_was_run": "as §3"}, "[26]": {"tested_on": "Liver microsome", "test": "Metabolic stability of the compound in rat liver microsomes assessed as compound remaining at 0.1 uM after 30 mins by LC-MS/MS analysis", "assay_type": "ADME", "conditions": "0.5 h"}, "[27]": {"test": "Drug level in mouse blood at 50 mg/kg, po after 24 hrs", "assay_type": "ADME, organism-based", "conditions": "blood, read-out: Drug uptake", "how_it_was_run": "as §4"}, "[28]": {"tested_on": "Blood", "test": "Drug metabolism in mouse assessed as 5-(3-(Cyclopropylsulfonyl)phenyl)-3-(4-(methylsulfonyl)-phenyl)pyrazolo[1,5-a]pyridine level in blood at 50 mg/kg, po after 4 hrs", "assay_type": "ADME, organism-based", "conditions": "in vivo", "how_it_was_run": "as §4"}, "[29]": {"test": "AUC (0 to 8 hrs) in Plasmodium falciparum 3D7 infected in non-myelodepleted NOD-SCID IL2Rgammanull mouse engrafted with human erythrocytes at 1.5 mg/kg, po", "assay_type": "ADME, organism-based", "set-up": "dose 1.5 mg/kg, time < 8 hr, route oral", "conditions": "in vivo", "how_it_was_run": "as §2"}, "[30]": {"tested_on": "Plasmodium berghei", "test": "Antiplasmodial activity against Plasmodium berghei ANKA expressing GFP infected in mouse assessed as reduction of parasitemia level at 10 mg/kg, po qd for 4 days measured on day 4 post last dose by flow cytometric analysis relative to control", "assay_type": "functional", "set-up": "scale not given: the % may be the effect or the level left", "how_it_was_run": "(§5)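 Mice (n = 3) infected with GFP-transfected P. berghei ANKA. Test agents were suspended in HPMC vehicle (0.5% w/v hydroxypropylmethylcellulose, 0.5% v/v benzyl alcohol, 0.4% v/v Tween 80, 0.9% w/v NaCl in water). Dosed orally at 4, 24, 48 and 72 h post-infection. Parasitemia read by flow cytometry on day 4 (96 h), detection limit 0.1%. Activity = control-minus-treated mean % parasitemia, relative to control.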"}, "[31]": {"test": "Tmax in Plasmodium falciparum 3D7 infected in non-myelodepleted NOD-SCID IL2Rgammanull mouse engrafted with human erythrocytes at 0.1 mg/kg, po", "assay_type": "ADME, organism-based", "conditions": "in vivo", "how_it_was_run": "as §2"}, "[32]": {"tested_on": "Plasmodium berghei", "test": "Antiplasmodial activity against Plasmodium berghei ANKA expressing GFP infected in mouse assessed as reduction of parasitemia level at 3 mg/kg, po qd for 4 days measured on day 4 post last dose by flow cytometric analysis relative to control", "assay_type": "functional", "set-up": "scale not given: the % may be the effect or the level left", "how_it_was_run": "as §5"}, "[33]": {"test": "Selectivity index, ratio of IC50 for African green monkey VERO cells to IC50 for Plasmodium falciparum NF54", "assay_type": "toxicity, cell-based", "conditions": "read-out: Ratio IC50"}}, "data": [{"smiles": "C[S+]([O-])c1ccc(-c2cnn3ccc(-c4cccc(S(=O)(=O)C5CC5)c4)cc23)cc1", "note": "(stereo not drawn)", "values": [{"measurement": "Stability", "setting": "[1]", "value": "Stable"}, {"measurement": "MSD", "setting": "[2]", "value": 8, "unit": "days"}, {"measurement": "t1/2", "setting": "[3]", "value": 2.7, "unit": "h"}, {"measurement": "Cmax", "setting": "[4]", "value": 50, "unit": "ng/mL"}, {"measurement": "half-life", "setting": "[5]", "value": 1, "unit": "h"}, {"measurement": "Cmax", "setting": "[6]", "value": 30, "unit": "ng/mL"}, {"measurement": "Tmax", "setting": "[7]", "value": 0.25, "unit": "h"}, {"measurement": "Cmax", "setting": "[8]", "value": 226, "unit": "ng/mL"}, {"measurement": "ED90", "setting": "[9]", "value": 0.5, "unit": "mg/kg"}, {"measurement": "concentration at 1 h", "setting": "[10]", "value": 2960, "unit": "nM"}, {"measurement": "Stability", "setting": "[11]", "value": "Stable"}, {"measurement": "concentration at 4 h", "setting": "[12]", "value": 1780, "unit": "nM"}, {"measurement": "Tmax", "setting": "[13]", "value": 0.5, "unit": "h"}, {"measurement": "Cmax", "setting": "[14]", "value": 4, "unit": "ng/mL"}, {"measurement": "selectivity ratio", "setting": "[15]", "value": "> 1000"}, {"measurement": "Tmax", "setting": "[16]", "value": 6, "unit": "h"}, {"measurement": "bioavailability", "setting": "[17]", "value": 14, "unit": "%"}, {"measurement": "AUC(0-t) at 8 h", "setting": "[18]", "value": 293, "unit": "ng·h/mL"}, {"measurement": "Drug metabolism", "setting": "[19]", "value": 3.1, "unit": "µM"}, {"measurement": "MSD", "setting": "[20]", "value": 7, "unit": "days"}, {"measurement": "Vd", "setting": "[21]", "value": 6.8, "unit": "L/kg"}, {"measurement": "AUC(0-t) at 2 h", "setting": "[22]", "value": 2.1, "unit": "ng·h/mL"}, {"measurement": "selectivity ratio", "setting": "[23]", "value": "> 1000"}, {"measurement": "IC50", "setting": "[24]", "value": 6, "unit": "nM"}, {"measurement": "Tmax", "setting": "[25]", "value": 2, "unit": "h"}, {"measurement": "Stability", "setting": "[26]", "value": "Stable"}, {"measurement": "concentration at 24 h", "setting": "[27]", "value": 30, "unit": "nM"}, {"measurement": "Drug metabolism", "setting": "[28]", "value": 10.3, "unit": "µM"}, {"measurement": "AUC(0-t) at 8 h", "setting": "[29]", "value": 40.5, "unit": "ng·h/mL"}, {"measurement": "Activity", "setting": "[30]", "value": 99.9, "unit": "%"}, {"measurement": "Tmax", "setting": "[31]", "value": 0.25, "unit": "h"}, {"measurement": "Activity", "setting": "[32]", "value": 75, "unit": "%"}, {"measurement": "selectivity ratio", "setting": "[33]", "value": "> 1000"}]}]}
